# Bioassay records from PubChem.
# Myeloid diff MLP = myeloid differentiation induction | ER-HoxA9 myeloid progenitors, lysozyme-GFP differentiation, flow cytometry | calls only at 10 µM | 360,000 compounds, 1% hits | AID 624256;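 active = normalized GFP-positive differentiation at or above the plate's own cutoff, the solvent-only control mean plus 3 SD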;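 note: cells exposed to compound for four days before flow analysis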
# T cell modulator = T cell immune modulators affecting CD8 T cell-vesicle binding | 2C CD8+ T cell-vesicle binding, flow cytometry; active compounds read low | response (vesicle binding), % at 7 µM | 330,000 compounds, 0.068% hits | AID 2052;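 active = response, share of CD8 T cells binding vesicles, and their 90th percentile fluorescence all below set limits, cut at about 80% in these data, passing the limit was not always enough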;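 note: values below 100% mean blocked vesicle binding to the CD8+ T cells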
#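 System: murine 2C transgenic CD8+ T lymphocytes; also added: QL9-loaded Drosophila micro-vesicles; times: binding 1.5 h at 37 °C; measured by: flow cytometry, PE anti-B7-1 (FL2) versus Alexa647 anti-CD8 (FL8), PFA-fixed; control set: Peptide-free naked vesicles (low) and QL9 vesicles with 0.7% DMSO vehicle (high)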
# Casp6 inh = caspase-6 (human) enzyme inhibition. purified caspase-6, Z-VEID-R110 cleavage fluorescence. inhibition, % at 12.5 µM. 350,000 compounds, 0.53% hits;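 active = mean inhibition across replicates at least about 35%, with every replicate also reaching that limit, limit read from the data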;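 note: 0% = median of neutral control wells and 100% = no fluorescence left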
# Target sequence (P55212 24-179 limits assumed): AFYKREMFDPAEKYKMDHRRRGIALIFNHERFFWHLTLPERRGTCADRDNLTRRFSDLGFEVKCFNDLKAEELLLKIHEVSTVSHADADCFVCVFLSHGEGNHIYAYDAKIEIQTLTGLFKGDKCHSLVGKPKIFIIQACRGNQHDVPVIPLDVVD
# Target sequence (P55212 194-293 limits assumed): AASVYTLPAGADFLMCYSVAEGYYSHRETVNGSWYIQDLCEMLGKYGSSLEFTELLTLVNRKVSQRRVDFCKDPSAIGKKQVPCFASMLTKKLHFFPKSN
# Vif inh = HIV Vif inhibition; HEK293T cells, Vif self-association by quenched fluorescence, imaging, 24 h; inhibition, % at 7.49 µM; 340,000 compounds, 0.35% hits; in the data active = inhibition above about 50%, passing the limit was not always enough
# Starred values were filed as active, the others as inactive; i = inactive; u = inconclusive; x = not tested or not shown; + = active, no number. An excerpt weighted towards active compounds, which were near 1.4% of everything screened.
SMILES,Myeloid diff MLP,T cell modulator,Casp6 inh,Vif inh
Cc1cnc(C2OCCO2)c2cccc(N)c12,i,x,59.8*,x
NS(=O)(=O)c1ccc(N=Nc2ccc(O)c3ncccc23)cc1,u,148.2,50.5*,2.4
Cc1nc(C)n(CC(=O)N2CCCC(C(=O)c3ccc(C(F)(F)F)cc3)C2)n1 (configuration not stated),i,184.2,0.1,95.8*
O=C(NCC1CCCO1)c1ccccc1-c1nc(-c2ccc(Cl)cc2)no1 (configuration not stated),+,411.5,x,-17.8
CCC1=[N+](C)c2cccc3cccc(c23)N1C,+,146.9,4.2,4.5
O=C(CCN1CCCCCC1)c1ccccc1,i,184.4,x,20.4
COc1ccc(C(=O)C2CCCN(C(=O)Cn3nc(C)nc3C)C2)cc1F (configuration not stated),i,x,-1.8,x
CC[n+]1c(/C=C2/C=C(C)CC(C)(C)C2)sc2ccc(OC)cc21,+,303.8,x,-7.4
Cc1ccc(Cn2cc(/C=N/Nc3ccc([N+](=O)[O-])cn3)c3ccccc32)cc1,+,260.1,0.5,-7.6
COc1cccc(NC(=O)CN(C)C(=O)CCNC(=O)c2ccccc2OC)c1,+,x,1.3,-2.9
O=C(C[C@@H]1CC[C@H](NC(=O)c2ccc3c(c2)OCO3)[C@H](CO)O1)NC1Cc2ccccc2C1,x,x,2.3,x
O=C1O[C@@H](c2ccccc2)[C@@H](c2ccccc2)N2[C@@H](c3ccc(OCCO)cc3)[C@]3(C(=O)Nc4ccccc43)[C@@H](C(=O)Nc3nc4ccccc4s3)[C@H]12,x,x,1.5,x
O=C(O)c1ccc2[nH]c3c(c2c1)CCCC3,i,167.3,29.0,-3.2
COCCCNC(=O)C(Cc1ccccc1)NS(=O)(=O)c1ccc2c(c1)c(=O)n(C)c(=O)n2C (configuration not stated),i,208.9,x,-4.1
N#Cc1c(Cl)cccc1-n1ccnc1,+,139.8,x,13.9
O=C(Oc1c(Cl)cc(Cl)c2cccnc12)N1CCOCC1,i,424.4,x,18.5
Cc1cccc(C=Nc2ccc3c4c(cccc24)CC3)c1O,+,159.4,x,x
O=C(NCc1cccc(F)c1)[C@H]1[C@H](CO)[C@H]2Cn3c(cccc3=O)[C@@H]1N2C(=O)c1cnccn1,x,x,2.4,x
O=C(Oc1cccc(-n2cnnn2)c1)c1ccccc1,i,260.5,1.8,4.1
O=C(C[C@H]1CC[C@@H](NC(=O)c2ccncc2)[C@H](CO)O1)Nc1ccc(-c2ccccc2)cc1,x,x,0.8,x
O=Nc1[nH]c(=O)c(/C=C(\O)c2ccccc2)nc1NO,i,225.3,x,105.9*
CCN(C(=O)C(C)N1C(=O)/C(=C/c2ccco2)SC1=S)C1CCS(=O)(=O)C1 (configuration not stated),u,309.0,50.2*,4.6
COC(=O)/C(=C/Nc1ccc(O)cc1)[N+](=O)[O-],i,249.2,x,1.9
CN1CCN(C(=O)C[C@@H]2CC[C@H]3[C@H](COc4ccc(NC(=O)c5cscn5)cc4C(=O)N3C)O2)CC1,x,x,-0.8,x
COc1ccc(Cc2c(-c3ccco3)nc3ccc(Br)cn23)c(C)c1,i,x,6.8,x
Cc1ccc(C(c2cc(Cl)c3cccnc3c2O)N2CCN(C)CC2)cc1 (configuration not stated),u,182.7,x,54.0*
CCN(CC)Cc1ccc(NC(=O)c2sc3cc(Cl)ccc3c2Cl)cc1,+,200.1,-1.3,-6.3
O=C(C[C@H]1C=C[C@H](NC(=O)c2ccccc2)[C@H](CO)O1)NCCc1ccncc1,x,x,41.0*,x
